ChEMBL document CHEMBL1128227, “Cosalane analogues with enhanced potencies as inhibitors of HIV-1 protease and integrase” (J Med Chem, 1995)
pIC50: −log10 of the molar value. ≈ marks a conversion by molar mass, not a printed value.

Assays:
[1] = tested on: HEL; test: Antiviral activity was determined against Vesicular stomatitis virus in HEL cells by measuring concentration required to reduce virus induced cytopathogenicity by 50%.; type: functional, cell-based; details: Homo sapiens
[2] = tested on: HEL; test: Antiviral activity was determined against Vaccinia virus in HEL cells by measuring concentration required to reduce virus induced cytopathogenicity by 50%.; type: functional, cell-based; details: Homo sapiens
[3] = tested on: HeLa; test: Antiviral activity was determined against Respiratory syncytial virus(strain Long) in HeLa cells by measuring concentration required to reduce virus induced cytopathogenicity by 50%.; type: functional, cell-based; details: Homo sapiens
Summary of the method: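 RSV cytopathicity in HeLa cells. Compound added immediately after virus infection and left in the culture. Virus-induced cytopathogenicity scored at day 5 post-infection. IC50 in μg/mL.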

[4] = tested on: MDCK; test: Antiviral activity was determined against Influenza virus A(strain Ishikawa) in MDCK cells by measuring concentration required to reduce virus induced cytopathogenicity by 50%.; type: functional, cell-based; details: Canis lupus familiaris
Summary of the method: (§1)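 Tested in MDCK cells, with compound applied right after infection and left on. Cytopathic effect of influenza A (Ishikawa) or B (Singapore) was read at day 5 pi. IC50 is the concentration halving cytopathogenicity, in µg/mL.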

[5] = tested on: MDCK; test: Antiviral activity was determined against Influenza virus B(strain Singapore) MDCK cells by measuring concentration required to reduce virus induced cytopathogenicity by 50%.; type: functional, cell-based; details: Canis lupus familiaris; summary of the method: as §1
[6] = tested on: MT4; test: Viral cytopathicity against HIV -I (HTLV-IIIb) strain determined in MT-4 cells; type: functional, cell-based; details: Homo sapiens
[7] = tested on: MT4; test: Viral cytopathicity against HIV -2 (LAV-2 rod)strain determined in MT-4 cells; type: functional, cell-based; details: Homo sapiens
[8] = biological target: Human immunodeficiency virus type 1 integrase (Human immunodeficiency virus 1, UniProt Q7ZJM1); test: Inhibition of HIV -1 Integrase
Chain of Human immunodeficiency virus type 1 integrase (Q7ZJM1 whole entry): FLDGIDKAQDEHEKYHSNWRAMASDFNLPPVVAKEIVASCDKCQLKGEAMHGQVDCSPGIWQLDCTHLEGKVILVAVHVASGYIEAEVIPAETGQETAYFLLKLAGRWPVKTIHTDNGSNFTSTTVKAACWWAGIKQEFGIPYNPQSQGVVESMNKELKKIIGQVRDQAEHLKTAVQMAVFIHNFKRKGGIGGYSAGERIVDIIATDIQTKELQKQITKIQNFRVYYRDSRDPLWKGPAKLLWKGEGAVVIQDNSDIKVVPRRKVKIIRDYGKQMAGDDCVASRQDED
Summary of the method: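 Purified HIV-1 integrase. 3'-processing and strand-transfer (integration) activities were measured with synthetic double-stranded oligonucleotides mimicking viral DNA ends. Compounds tested as ammonium salts. Values are means of at least two experiments.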

[9] = tested on: MDCK; test: Antiviral activity against MDCK cells by measuring minimum cytotoxic concentration that causes a microscopically detectable alteration of normal cell morphology after 2 day of treatment.; type: functional; details: Canis lupus familiaris, 48 h
[10] = tested on: HEL; test: Antiviral activity was determined against (Herpes simplex virus -2) by concentration required to reduce virus induced cytopathogenicity by 50%.; type: functional, cell-based; details: Homo sapiens
[11] = tested on: HEL; test: Antiviral activity was determined against Herpes simplex virus -1 TK-/TK+ in HEL cells by measuring concentration required to reduce virus induced cytopathogenicity by 50%.; type: functional, cell-based; details: Homo sapiens
[12] = species on record: Homo sapiens; test: Inhibition of p24 production in Peripheral blood lymphocytes; type: functional, organism-based
Summary of the method: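 Phytohemagglutinin-stimulated peripheral blood lymphocytes infected with HIV-1 WUJO. Read-out is virion-associated p24 production. Compounds tested as ammonium salts. Values are means of at least two experiments.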

[13] = biological target: Human immunodeficiency virus type 1 protease (Human immunodeficiency virus 1, UniProt Q72874); test: Inhibition of HIV -1 protease
Summary of the method: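 Purified HIV-1 protease with the peptide substrate Ala-Ser-Glu-Asn-Tyr-Pro-Ile-Val-Glu-amide. Cleavage quantified by reverse-phase HPLC. Compounds tested as ammonium salts. Values are means of at least two experiments.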

[14] = tested on: MT4; test: Cytotoxical effect against MT-4 cell lines was determined by reduction of cellular viability; type: functional; details: Homo sapiens
Summary of the method: (§2)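 Compounds tested as ammonium salts. Cytotoxicity in CEM-SS, MT-4 or PBL cultures taken from the reduction in cellular viability. Values are means of at least two separate experiments.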

[15] = tested on: MOLT-4; test: Giant cell formation between HIV-2 (LAV-2 rod) infected HUT-78 cells and uninfected MOLT-4(clone-8)cells; type: functional, cell-based; details: Homo sapiens
Summary of the method: (§3)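 Syncytium assay: HUT-78 cells persistently infected with HIV-1 (HTLV-IIIB) or HIV-2 (LAV-2ROD) were co-cultured with uninfected MOLT-4 (clone 8) cells, and giant-cell formation was scored. Compounds tested as ammonium salts. Values are means of at least two experiments.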

[16] = tested on: Vero; test: Antiviral activity was determined against Junin virus in Vero cells by measuring concentration required to reduce virus induced cytopathogenicity by 50%.; type: functional, cell-based; details: Chlorocebus sabaeus
[17] = tested on: HeLa; test: Antiviral activity against HeLa cells by measuring minimum cytotoxic concentration that causes a microscopically detectable alteration of normal cell morphology after 2 day of treatment.; type: functional; details: Homo sapiens, 48 h
[18] = species on record: Homo sapiens; test: Cytotoxical effect against PBL cell lines was determined by reduction of cellular viability; type: functional; summary of the method: as §2
[19] = tested on: HEL; test: Antiviral activity was determined against Human cytomegalovirus (strain Davis) in HEL cells by measuring concentration required to reduce virus induced cytopathogenicity by 50%.; type: functional, cell-based
[20] = tested on: Vero; test: Antiviral activity was determined against Tacaribe virus in Vero cells by measuring concentration required to reduce virus induced cytopathogenicity by 50%.; type: functional, cell-based; details: Chlorocebus sabaeus
[21] = tested on: Vero; test: Antiviral activity against Vero cells by measuring minimum cytotoxic concentration that causes a microscopically detectable alteration of normal cell morphology after 2 day of treatment.; type: functional; details: Chlorocebus sabaeus, 48 h
[22] = tested on: MOLT-4; test: Giant cell formation between HIV-1 (HTLV-IIIB) infected HUT-78 cells and uninfected MOLT-4(clone-8)cells; type: functional, cell-based; details: Homo sapiens; summary of the method: as §3
[23] = tested on: CCRF-CEM; test: Cytotoxical effect against CEM cell lines was determined by reduction of cellular viability; type: functional; details: Homo sapiens; summary of the method: as §2
[24] = tested on: HEL; test: Antiviral activity against HEL cells by measuring minimum cytotoxic concentration that causes a microscopically detectable alteration of normal cell morphology after 2 day of treatment.; type: functional; details: Homo sapiens, 48 h
[25] = tested on: HEL; test: Antiviral activity was determined against Herpes simplex virus -1 TK- in HEL cells by measuring concentration required to reduce virus induced cytopathogenicity by 50%.; type: functional, cell-based; details: Homo sapiens
[26] = tested on: HEL; test: Antiviral activity was determined against Herpes simplex virus -1 in HEL cells by measuring concentration required to reduce virus induced cytopathogenicity by 50%.; type: functional, cell-based; details: Homo sapiens

SMILES: CC(C)CCCC(C)[C@H]1CC[C@H]2[C@@H]3CCC4CC(=C(c5cc(Cl)c(O)c(C(=O)O)c5)c5cc(Cl)c(O)c(C(=O)O)c5)CC[C@]4(C)[C@H]3CC[C@]12C (some centres undefined)
- IC50 [1]: > 20 µg/mL
- IC50 [2]: > 20 µg/mL
- IC50 [3]: 20 µg/mL (≈ 27.6 µM)
- IC50 [4]: 14 µg/mL (≈ 19.3 µM)
- IC50 [5]: > 200 µg/mL
- pIC50 [6]: 5.60
- pIC50 [7]: 5.22
- pIC50 [8]: < 4.00
- MCC [9]: > 200 µg/mL
- IC50 [10]: 12 µg/mL (≈ 16.5 µM)
- IC50 [11]: > 20 µg/mL
- pIC50 [12]: 4.23
- pIC50 [13]: 6.46
- CC50 [14]: 36.7 µM
- pIC50 [15]: 4.62
- IC50 [16]: 16 µg/mL (≈ 22 µM)
- MCC [17]: 100 µg/mL
- CC50 [18]: 78 µM
- IC50 [19]: 2.35 µg/mL (≈ 3.24 µM)
- IC50 [20]: 20 µg/mL (≈ 27.6 µM)
- MCC [21]: 200 µg/mL
- pIC50 [22]: 4.62
- CC50 [23]: > 200 µM
- MCC [24]: > 50 µg/mL
- IC50 [25]: > 20 µg/mL
- IC50 [26]: > 20 µg/mL

SMILES: CC(C)CCCC(C)[C@H]1CC[C@H]2[C@@H]3CCC4C[C@@H](CCC=C(c5cc(Cl)c(O)c(C(=O)O)c5)c5cc(Cl)c(O)c(C(=O)O)c5)CC[C@]4(C)[C@H]3CC[C@]12C (some centres undefined)
- IC50 [1]: 10 µg/mL (≈ 13 µM)
- IC50 [2]: > 20 µg/mL
- pIC50 [6]: 5.74
- pIC50 [7]: 5.40
- pIC50 [8]: 4.60
- IC50 [10]: 7.4 µg/mL (≈ 9.64 µM)
- IC50 [11]: 20 µg/mL (≈ 26 µM)
- pIC50 [12]: 4.48
- pIC50 [13]: 5.82
- CC50 [14]: > 125 µM
- pIC50 [15]: 4.60
- CC50 [18]: 67 µM
- IC50 [19]: 2.7 µg/mL (≈ 3.52 µM)
- pIC50 [22]: 4.60
- CC50 [23]: > 200 µM
- MCC [24]: > 100 µg/mL
- IC50 [25]: > 20 µg/mL
- IC50 [26]: 10 µg/mL (≈ 13 µM)

SMILES: O=C(O)c1cc(C(=CCC23CC4CC(CC(C4)C2)C3)c2cc(Cl)c(O)c(C(=O)O)c2)cc(Cl)c1O
- IC50 [1]: > 5 µg/mL
- IC50 [2]: > 5 µg/mL
- IC50 [3]: 4 µg/mL (≈ 7.73 µM)
- IC50 [4]: > 4 µg/mL
- IC50 [5]: > 4 µg/mL
- pIC50 [6]: < 4.40
- pIC50 [8]: 5.15
- MCC [9]: 4 µg/mL
- IC50 [10]: > 20 µg/mL
- IC50 [11]: > 5 µg/mL
- pIC50 [12]: 3.83
- pIC50 [13]: 6.43
- CC50 [14]: > 40 µM
- pIC50 [15]: < 4.40
- IC50 [16]: > 20 µg/mL
- MCC [17]: 20 µg/mL
- CC50 [18]: 185 µM
- IC50 [19]: 11 µg/mL (≈ 21.3 µM)
- IC50 [20]: > 20 µg/mL
- MCC [21]: 50 µg/mL
- pIC50 [22]: < 4.40
- CC50 [23]: 105 µM
- MCC [24]: 50 µg/mL
- IC50 [25]: > 5 µg/mL
- IC50 [26]: > 5 µg/mL
